Experimental data reported in PMC11261619 (Journal of Agricultural and Food Chemistry, 2024).

Columns and labels:
human OR11A1 = target: T1, human OR11A1 (Homo sapiens, UniProt Q9GZK7); assay: cAMP luminescence; assay type: cell-based; settings: for KFO screening signal on human OR11A1 relative to 3σ-threshold: each KFO 300 μmol/L, triplicate, normalized to response of OR11A1 to geosmin; for Concentration-dependent activation of OR11A1 (concentration–response validation): normalized to OR1A1 response to (R)-(−)-carvone (30 μmol/L), n = 3
T1 sequence (Q9GZK7 1-315): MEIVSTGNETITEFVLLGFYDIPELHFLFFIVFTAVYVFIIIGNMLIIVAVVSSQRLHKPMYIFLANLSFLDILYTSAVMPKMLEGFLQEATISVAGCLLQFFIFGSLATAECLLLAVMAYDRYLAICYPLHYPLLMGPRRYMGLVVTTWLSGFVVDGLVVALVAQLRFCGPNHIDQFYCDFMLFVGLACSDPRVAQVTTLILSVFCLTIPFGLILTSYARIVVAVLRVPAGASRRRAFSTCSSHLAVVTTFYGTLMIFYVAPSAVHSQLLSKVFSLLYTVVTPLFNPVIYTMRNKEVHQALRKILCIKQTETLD

doOR11A1 = target: T2, doOR11A1 (Dipodomys ordii, UniProt A0A1S3GF11); assay: cAMP luminescence; assay type: cell-based, Kangaroo rat (Dipodomys ordii)
T2 sequence (A0A1S3GF11 1-311): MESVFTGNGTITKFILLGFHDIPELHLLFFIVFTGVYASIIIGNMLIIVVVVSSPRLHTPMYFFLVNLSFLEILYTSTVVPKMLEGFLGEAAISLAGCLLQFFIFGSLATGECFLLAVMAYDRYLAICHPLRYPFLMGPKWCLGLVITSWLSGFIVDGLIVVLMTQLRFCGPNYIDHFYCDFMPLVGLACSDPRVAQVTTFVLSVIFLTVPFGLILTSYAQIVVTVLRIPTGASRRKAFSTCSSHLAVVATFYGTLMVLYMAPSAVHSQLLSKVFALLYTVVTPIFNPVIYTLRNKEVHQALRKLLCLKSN
How it was run: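 HEK-293 cells (DMEM, 4.5 g/L glucose, 10% FBS, 2 mM L-glutamine, penicillin/streptomycin; 37 °C, 5% CO2) co-transfected via ViaFect with the ortholog coding region in IL-6-HaloTag-pFN210A and pGloSensor-22F. Luminescence was averaged before and after odorant application, then baseline-subtracted and mock-subtracted. Responses were normalized to OR1A1 response to (R)-(−)-carvone (30 μmol/L). EC50 came from nonlinear sigmoidal regression; mean ± SD, n = 3–6 independent transfections.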

| SMILES | KFO screening signal on human OR11A1 relative to 3σ-threshold (human OR11A1) | Concentration-dependent activation of OR11A1 (concentration–response validation) (human OR11A1) | Sensitivity of kangaroo rat receptor compared to its human ortholog (doOR11A1; doOR11A1 vs human OR11A1) | Sensitivities of OR11A1 homologues across species compared to the human receptor (doOR11A1; homologues across species vs human OR11A1) | Efficacy of response to geosmin among OR11A1 orthologs (doOR11A1; normalized to OR1A1 response to (R)-(−)-carvone (30 μmol/L)) |
| --- | --- | --- | --- | --- | --- |
| CC12CCC(CC1)C(C)(C)O2 [1,8-cineol] | reached the 3σ-threshold | could not be validated |  |  |  |
| CSCCCO [methionol, 3-(methylsulfanyl) Propanol (methionol)] | reached the 3σ-threshold | could not be validated |  |  |  |
| C[C@H]1CCC[C@@]2(C)CCCC[C@]12O [geosmin, (4S,4aS,8aR)-4,8a-dimethyloctahydronaphthalen-4a(2H)-ol] |  |  | more than 100 fold | up to 100 fold | most effective responder |

Continued, values first:

| KFO screening signal on human OR11A1 relative to 3σ-threshold (human OR11A1) | Concentration-dependent activation of OR11A1 (concentration–response validation) (human OR11A1) | Sensitivity of kangaroo rat receptor compared to its human ortholog (doOR11A1; doOR11A1 vs human OR11A1) | Sensitivities of OR11A1 homologues across species compared to the human receptor (doOR11A1; homologues across species vs human OR11A1) | Efficacy of response to geosmin among OR11A1 orthologs (doOR11A1; normalized to OR1A1 response to (R)-(−)-carvone (30 μmol/L)) | SMILES |
| --- | --- | --- | --- | --- | --- |
| above the 3σ-threshold | could not be validated |  |  |  | CCCCC(=O)OCC [ethyl pentanoate] |
| above the 3σ-threshold | could not be validated |  |  |  | C=Cc1ccc(O)cc1 [4-ethenylphenol] |
